From ChEMBL document CHEMBL3272038, “Synthesis and central nervous system depressant activity of some bicyclic amides” (J Med Chem, 1976) come the findings set out here.

The ED50 is the midpoint of the dose-response relation. A word on the LD50: it is the dose expected to kill half of the subjects tested. Low readings indicate a more toxic substance, high ones a less toxic substance.

Calls of active or inactive are those of the source. The calls are words filed in the database; no cut-off is given here.

For data set [1], the system named is Mus musculus. The data set can be described thus: Central nervous depressant activity in ip dosed mouse assessed as loss of righting reflex. Particulars: Central nervous system. It counts as functional. A digest of the protocol:
(§1)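 Behavioral scoring in mice used a modified Irwin observational method. Compounds were given ip at ten animals per dose. Ataxia and loss of righting reflex were recorded, and ED50 values are in mg/kg ip.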

The species named for data set [2] is Mus musculus. Description: Anticonvulsant activity in mouse assessed as protection against maximal electroshock-induced seizures. It is filed as functional. A digest of the protocol:
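Maximal electroshock seizure test in mice, run by an earlier published method. Compounds were given ip at ten animals per dose, and ED50 is expressed in mg/kg ip.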
In general terms: In the maximal electroshock model the usual endpoint is tonic extension of the hind limbs.

For data set [3], the system named is Mus musculus. Description: Central nervous depressant activity in ip dosed mouse assessed as induction of ataxia. It counts as functional. To be noted: Central nervous system. A digest of the protocol:
as §1

Data set [4] can be described thus: Acute toxicity in ip dosed Royal Hart Wistar rat. It counts as organism-based. Particulars: in vivo. In a few lines: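 Paired male Royal Hart Wistar rats (136–160 g) were housed in wire cages and dosed ip. LD50 was read 2 hr after administration, using four rats per substance, and estimated by probit analysis.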
Data set [5] is filed under the species Mus musculus. Description: Anticonvulsant activity in mouse assessed as protection against N-sulfamoylhexahydroazepine-induced convulsions. It counts as functional. In a few lines:
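N-sulfamoylhexahydroazepine convulsion test in mice, run by an earlier published method. Compounds were given ip at ten animals per dose, and ED50 is expressed in mg/kg ip.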

Data set [6] deals with Mus musculus. The data set can be described thus: Reinduction of anesthesia-induced loss of righting in dosed mouse administered compound following recovery from hexobarbital anesthesia. It is filed as functional. In a few lines:
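Mice were anesthetized with hexobarbital (70 mg/kg iv). Compound was given ip immediately on recovery, and reinduction of loss of righting was timed from that point. The method was modified from earlier work, and RD50 is expressed in mg/kg ip.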

Data set [7] deals with Mus musculus. The data set can be described thus: Anticonvulsant activity in mouse assessed as protection against maximal electroshock-induced seizures at 100 mg/kg, ip. It counts as functional, organism-based. Also noted: dose 100 mg/kg.
For data set [8], the system named is Mus musculus. The data set can be described thus: Anticonvulsant activity in mouse assessed as protection against N-sulfamoylhexahydroazepine-induced convulsions at 200 mg/kg, ip. It counts as functional, organism-based. Set-up: dose 200 mg/kg.
Data set [9] relates to Mus musculus. Description: Anticonvulsant activity in mouse assessed as protection against maximal electroshock-induced seizures at 200 mg/kg, ip. It is filed as functional, organism-based. Set-up: dose 200 mg/kg.
The test system of data set [10] is Mus musculus. Description: Anticonvulsant activity in mouse assessed as protection against N-sulfamoylhexahydroazepine-induced convulsions at 400 mg/kg, ip. It counts as functional, organism-based. Set-up: dose 400 mg/kg.

`CCC1(c2ccccc2)C(=O)N=C([O-])NC1=O.[Na+]` (stereo not drawn) [PHENOBARBITAL SODIUM]: the median effective dose (ED50) with Mus musculus [1] is 83 mg/kg; in the data set listed under Mus musculus [2], 15.4 mg/kg; in the data set on Mus musculus [3], 62.5 mg/kg; in the data set listed under Mus musculus [5], 8 mg/kg. This compound registered an LD50 in [4] of 225 mg/kg. The RD50 with Mus musculus [6] was determined as 65.6 mg/kg.
As to `COc1ccc(C(=O)CCC(=O)NCCCO)cc1`, the ED50 was 800 mg/kg with Mus musculus [1], more than 600 mg/kg in the data set listed under Mus musculus [2], 150 mg/kg with Mus musculus [3] and more than 600 mg/kg in the data set listed under Mus musculus [5]. The same compound displayed an LD50 in data set [4] of 800 mg/kg. Further, in the data set on Mus musculus [6], the RD50 is less than 600 mg/kg.
`O=C(CCC(=O)c1ccc(Cl)c(Cl)c1)NCCCO`: the median effective dose (ED50) in the data set with Mus musculus [1] was 500 mg/kg; in the data set filed under Mus musculus [2] it was 450 mg/kg; in the data set on Mus musculus [3] it was 300 mg/kg; in the data set listed under Mus musculus [5], more than 600 mg/kg. The 50% lethal dose (LD50) in [4] was 500 mg/kg. The RD50 in the data set with Mus musculus [6] is more than 300 mg/kg.
Regarding `O=C1CCCC2(c3ccccc3)OCCCN12` (stereo not drawn), the 50% effective dose (ED50) was 150 mg/kg with Mus musculus [1], less than 150 mg/kg in the data set listed under Mus musculus [2], less than 50 mg/kg in the data set with Mus musculus [3] and 122 mg/kg in the data set filed under Mus musculus [5]. This compound also showed an LD50 in [4] of 500 mg/kg. In the data set with Mus musculus [6], the RD50 is 75 mg/kg.
Regarding `Cc1ccc(C23CCC(=O)N2CCCO3)cc1` (stereo not drawn), the result in the data set with Mus musculus [7] and in the data set on Mus musculus [8] was inactive. Besides, the figures for the ED50 with Mus musculus [1] and in the data set with Mus musculus [3] were 160 mg/kg and less than 50 mg/kg, respectively. The median lethal dose (LD50) in [4] stood at 675 mg/kg. Further, the RD50 in the data set on Mus musculus [6] was more than 100 mg/kg.
In the case of `O=C1CCC2(c3ccccc3)OCCN12` (stereo not drawn), the results for the 50% effective dose (ED50) in the data set on Mus musculus [1] and in the data set with Mus musculus [3] were 150 mg/kg and less than 50 mg/kg, respectively. Also, the outcome with Mus musculus [8] and in the data set with Mus musculus [9] was inactive. In data set [4], this compound yielded a 50% lethal dose (LD50) of 300 mg/kg. The compound also registered an RD50 with Mus musculus [6] of 37.5 mg/kg.
Turning to `Cc1ccc(C(=O)CCC(=O)NCCCO)cc1`, the ED50 was 700 mg/kg with Mus musculus [1], more than 300 mg/kg in the data set listed under Mus musculus [2], 300 mg/kg in the data set on Mus musculus [3] and more than 300 mg/kg in the data set filed under Mus musculus [5]. The median lethal dose (LD50) in data set [4] was 750 mg/kg. Further, the RD50 with Mus musculus [6] is less than 300 mg/kg.
Take `O=C(CCC(=O)c1ccc(F)cc1)NCCCO`: the median effective dose (ED50) in the data set on Mus musculus [1] was 500 mg/kg; in the data set listed under Mus musculus [2], more than 400 mg/kg; with Mus musculus [3], 300 mg/kg; in the data set listed under Mus musculus [5], more than 400 mg/kg. Moreover, the 50% lethal dose (LD50) in [4] was more than 800 mg/kg. In addition, the RD50 in the data set with Mus musculus [6] was more than 400 mg/kg.
For the compound `COc1ccc(C23CCC(=O)N2CCCO3)cc1` (stereo not drawn), the median effective dose (ED50) in the data set with Mus musculus [1] was less than 150 mg/kg; in the data set listed under Mus musculus [2], 93.8 mg/kg; in the data set with Mus musculus [3], less than 150 mg/kg; in the data set filed under Mus musculus [5] it was 138 mg/kg. The compound further gave an RD50 in the data set with Mus musculus [6] of less than 150 mg/kg.
In the case of `O=C(CCC(=O)c1cccs1)NCCCO`, the 50% effective dose (ED50) is 300 mg/kg in the data set on Mus musculus [1], more than 300 mg/kg in the data set filed under Mus musculus [2], 300 mg/kg in the data set on Mus musculus [3] and more than 300 mg/kg in the data set listed under Mus musculus [5]. This compound returned a 50% lethal dose (LD50) in data set [4] of 475 mg/kg. Besides, the RD50 in the data set on Mus musculus [6] is more than 300 mg/kg.
Take `O=C1CCC2(c3ccccc3)OCCCN12` (stereo not drawn): the 50% effective dose (ED50) in the data set on Mus musculus [1] turned out to be 150 mg/kg; in the data set filed under Mus musculus [2], 92 mg/kg; in the data set with Mus musculus [3], 37.5 mg/kg; in the data set listed under Mus musculus [5], 169 mg/kg. In [4], this compound showed a 50% lethal dose (LD50) of 500 mg/kg. The compound also displayed an RD50 with Mus musculus [6] of 34 mg/kg.
Consider `Cc1ccc(C23CCC(=O)N2CCCO3)c(C)c1` (stereo not drawn), for which the median effective dose (ED50) in the data set with Mus musculus [1] is 150 mg/kg; in the data set filed under Mus musculus [2], more than 150 mg/kg; in the data set on Mus musculus [3], less than 50 mg/kg; in the data set listed under Mus musculus [5] it was less than 150 mg/kg. For the same compound, in data set [4], the LD50 was found to be 600 mg/kg. Also, the RD50 in the data set on Mus musculus [6] was less than 150 mg/kg.
For `O=C1CCC2(c3ccc(Cl)c(Cl)c3)OCCCN12` (stereo not drawn), the ED50 with Mus musculus [1] is less than 150 mg/kg; in the data set filed under Mus musculus [2], 112 mg/kg; in the data set with Mus musculus [3], less than 150 mg/kg; in the data set filed under Mus musculus [5], less than 75 mg/kg. The compound further registered an LD50 in data set [4] of 550 mg/kg. In the data set on Mus musculus [6], this compound gave an RD50 of more than 150 mg/kg.
`CCC1(c2ccccc2)CCC(=O)NC1=O` (stereo not drawn) [GLUTETHIMIDE]: the ED50 is 229 mg/kg in the data set on Mus musculus [1], 24.7 mg/kg in the data set listed under Mus musculus [2] and 100 mg/kg in the data set on Mus musculus [3]. Further, the outcome with Mus musculus [10] was inactive. The 50% lethal dose (LD50) in [4] amounted to 350 mg/kg. Further, the RD50 with Mus musculus [6] turned out to be 112.5 mg/kg.
As for `O=C1CCCC2(c3ccccc3)OCCN12` (stereo not drawn), the ED50 is more than 150 mg/kg with Mus musculus [1], 158 mg/kg in the data set filed under Mus musculus [2], less than 150 mg/kg with Mus musculus [3] and 150 mg/kg in the data set listed under Mus musculus [5]. Besides, the RD50 in the data set on Mus musculus [6] came out at 69 mg/kg.
For `O=C1CCC2(c3ccc(Cl)cc3)OCCCN12` (stereo not drawn), the median effective dose (ED50) in the data set on Mus musculus [1] is 81.2 mg/kg; in the data set listed under Mus musculus [2], 58 mg/kg; in the data set on Mus musculus [3] it was 75 mg/kg; in the data set listed under Mus musculus [5] it was 91.7 mg/kg. The compound also registered a 50% lethal dose (LD50) in data set [4] of 675 mg/kg. For the same compound, in the data set with Mus musculus [6], the RD50 is more than 100 mg/kg.
In the case of `O=C1CCC2(c3ccc(F)cc3)OCCCN12` (stereo not drawn), the ED50 was determined as 100 mg/kg in the data set on Mus musculus [1], 68.7 mg/kg in the data set listed under Mus musculus [2], 75 mg/kg in the data set with Mus musculus [3] and 50 mg/kg in the data set listed under Mus musculus [5]. The compound further came in with a 50% lethal dose (LD50) in data set [4] of 600 mg/kg. Further, the RD50 with Mus musculus [6] is 66 mg/kg.
For `Cc1ccc(C(=O)CCC(=O)NCCCO)c(C)c1`, the ED50 in the data set on Mus musculus [1] is 150 mg/kg; in the data set listed under Mus musculus [2] it was more than 150 mg/kg; with Mus musculus [3] it was 150 mg/kg; in the data set listed under Mus musculus [5], more than 150 mg/kg. The same compound had a median lethal dose (LD50) in [4] of 633 mg/kg. Further, the RD50 with Mus musculus [6] is less than 150 mg/kg.
With `O=C(CCC(=O)c1ccc(Cl)cc1)NCCCO`, the 50% effective dose (ED50) in the data set with Mus musculus [1] was 325 mg/kg; in the data set listed under Mus musculus [2], more than 300 mg/kg; with Mus musculus [3], 300 mg/kg; in the data set listed under Mus musculus [5] it was more than 300 mg/kg. The median lethal dose (LD50) in data set [4] is 633 mg/kg. In addition, in the data set with Mus musculus [6], the RD50 was less than 300 mg/kg.
Consider `O=C1CCC2(c3cccs3)OCCCN12` (stereo not drawn), for which the ED50 with Mus musculus [1] was more than 75 mg/kg; in the data set filed under Mus musculus [2], 112 mg/kg; with Mus musculus [3], more than 75 mg/kg; in the data set filed under Mus musculus [5] it was more than 75 mg/kg. Besides, the LD50 in [4] is 467 mg/kg. In the data set on Mus musculus [6], the RD50 stood at 46.5 mg/kg.
